Data from paper PMC4724694 (Acta Pharmaceutica Sinica. B, 2016).

How the values were obtained:
5-LOX [1] = target: T1, 5-LOX (Rattus norvegicus, UniProt P12527); experiment: Inhibition of 5-LOX product synthesis; type: cell-based
T1 sequence (P12527 1-673): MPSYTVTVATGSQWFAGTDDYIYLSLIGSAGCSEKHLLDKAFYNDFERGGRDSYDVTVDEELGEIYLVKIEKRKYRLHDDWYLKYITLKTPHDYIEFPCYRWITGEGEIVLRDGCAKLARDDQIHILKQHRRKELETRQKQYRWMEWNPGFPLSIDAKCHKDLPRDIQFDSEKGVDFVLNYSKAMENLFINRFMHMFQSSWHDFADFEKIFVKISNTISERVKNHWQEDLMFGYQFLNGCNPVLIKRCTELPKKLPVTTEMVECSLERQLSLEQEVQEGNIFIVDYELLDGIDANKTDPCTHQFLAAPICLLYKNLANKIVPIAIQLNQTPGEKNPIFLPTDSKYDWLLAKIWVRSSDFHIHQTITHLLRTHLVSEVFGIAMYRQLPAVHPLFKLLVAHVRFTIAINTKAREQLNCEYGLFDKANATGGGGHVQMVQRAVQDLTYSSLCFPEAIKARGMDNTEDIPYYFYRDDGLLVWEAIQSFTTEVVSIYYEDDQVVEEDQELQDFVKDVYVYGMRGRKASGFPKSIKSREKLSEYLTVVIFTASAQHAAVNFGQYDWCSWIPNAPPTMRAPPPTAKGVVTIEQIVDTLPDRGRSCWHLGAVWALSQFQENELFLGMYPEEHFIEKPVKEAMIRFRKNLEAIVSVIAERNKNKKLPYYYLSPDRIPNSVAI

HT22 cells = experiment: Glutamate-induced oxidative toxicity in HT22 neuronal cells, MTT assay; type: cell-based, mouse; settings: glutamate 5 mmol/L, 24 h, 4e at 1–100 μmol/L
BV2 cells [2] = experiment: LPS-induced nitric oxide; type: cell-based, mouse; settings: LPS 200 ng/mL, 4e at 10, 50 or 100 μmol/L, 24 h
Procedure, shortened: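 Mouse BV2 microglia grown in DMEM with 10% FBS and penicillin-streptomycin (100 μg/mL) at 37 °C, 5% CO2. Cells trypsinized and seeded at 2×10^4 cells/well; 24 h later, test compound added with or without LPS (200 ng/mL). Supernatants collected after 24 h exposure, mixed with equal volume of Griess reagent, and nitrite read at 570 nm.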

BV2 cells [3] = experiment: BV2 cell viability, MTT assay; type: cell-based, mouse; settings: tested concentrations 10, 50, 100 μmol/L, with or without LPS
5-LOX [4] = target: T2, 5-LOX (Homo sapiens, UniProt P09917); experiment: Cell-free 5-LOX enzymatic assay; type: biochemical
T2 sequence (P09917 1-674): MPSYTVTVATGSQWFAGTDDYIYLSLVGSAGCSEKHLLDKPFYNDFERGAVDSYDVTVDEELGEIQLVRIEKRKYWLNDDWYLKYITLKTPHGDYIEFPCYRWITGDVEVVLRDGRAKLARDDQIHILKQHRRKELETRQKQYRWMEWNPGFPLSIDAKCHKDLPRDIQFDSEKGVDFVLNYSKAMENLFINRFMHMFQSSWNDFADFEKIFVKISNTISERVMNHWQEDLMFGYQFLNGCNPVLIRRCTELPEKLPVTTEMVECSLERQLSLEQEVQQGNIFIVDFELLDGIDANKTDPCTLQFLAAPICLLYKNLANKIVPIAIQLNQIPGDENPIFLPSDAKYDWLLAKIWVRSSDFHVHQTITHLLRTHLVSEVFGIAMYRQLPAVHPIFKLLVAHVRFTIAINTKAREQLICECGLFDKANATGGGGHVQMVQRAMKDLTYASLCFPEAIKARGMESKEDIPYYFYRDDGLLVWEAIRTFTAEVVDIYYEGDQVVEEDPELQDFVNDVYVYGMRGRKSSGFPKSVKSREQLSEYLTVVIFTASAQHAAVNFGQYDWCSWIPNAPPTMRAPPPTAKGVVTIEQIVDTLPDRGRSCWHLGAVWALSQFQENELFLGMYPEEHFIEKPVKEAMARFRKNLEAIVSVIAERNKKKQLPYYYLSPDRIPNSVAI

mouse MCAO model = settings: in vivo, ip, 50 mg/kg
5-LOX [5] = target: T2, 5-LOX; experiment: Inhibition of 5-LOX product synthesis; type: cell-based

CC(C)(C)c1cc(NC(=O)c2cc(-c3ccc4c(c3)OCO4)n(-c3ccc(S(N)(=O)=O)cc3)n2)cc(C(C)(C)C)c1O [4e, N-(3,5-di-tert-butyl-4-hydroxyphenyl)-5-(benzo [1, 3]dioxol-5-yl)-1-(4-amino-sulfonylphenyl)-1H-pyrazole-3-carboxamide]
IC50 (5-LOX [1]; IC50 PMNL, rat peritoneal polymorphonuclear leukocytes): 690 nM
inhibition at 5 µM (5-LOX [1]; PMNL, read-out: Inhibition at 5 μmol/L (%)): 90.1%
Glutamate-induced HT22 cell death (MTT) (HT22 cells): remarkably reduced glutamate-induced HT22 cell death
LPS-induced generation of NO (BV2 cells [2]): remarkably attenuated
Cell viability of BV2 cells (MTT) (BV2 cells [3]): did not reduce the viabilities of BV2 cells
IC50 (5-LOX [4]): 133 ± 14 nM
Cortical, striatal and hemispheric infarct volumes (mouse MCAO model): significantly decreased cortical, striatal and hemispheric infarct volumes
IC50 (5-LOX [5]): 1080 nM
